ChEMBL document CHEMBL5303300, “EUbOPEN Chemogenomics Library - Multiplex” (2023)
Several values for one entry are separate records, joined by “and”; a condition that tells them apart may be missing. Equal entries are not always repeated.

Test system: HEK-293T
Test: Multiplex assay against HEK293T
Assay type: toxicity, cell-based
Conditions: human, number of replicates 2
Outline: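 Compound was added to live cells that had been stained at seeding with Hoechst33342, BioTracker Green Microtubule Cytoskeleton Dye, MitoTracker Red and Annexin V Alexa Fluor 680, and imaging followed on a CQ1 microscope at 37°C and 5% CO2. CellPathfinder machine-learning gating divided cells into Hoechst high-intensity objects or normal cells, normal cells into healthy, pyknosed or fragmented nuclei, and pyknosed cells into mitotic or apoptotic. Tubulin, mitochondrial-mass and membrane-permeability phenotypes are per cents of healthy-nucleus cells.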

[1] = 12 h, 1 µM, compound concentration 1 uM
[2] = 12 h, 10 µM, compound concentration 10 uM
[3] = 24 h, 1 µM, compound concentration 1 uM
[4] = 24 h, 10 µM, compound concentration 10 uM
[5] = 48 h, 1 µM, compound concentration 1 uM
[6] = 48 h, 10 µM, compound concentration 10 uM

CC(C)(C)c1cnc(CSc2cnc(NC(=O)C3CCNCC3)s2)o1 [BMS-387032]
Population Apoptotic (%) [1]: 64% and 60% | Population Fragmented Nuclei (%) [1]: 3% | Population Healthy Nuclei (%) [1]: 69% and 77% | Population Hoechst High Intensity Objects (%) [1]: 17% and 10% | Population Membrane Permeable-Phenotype (%) [1]: 6% and 0% | Population Mitochondria Different-Phenotype (%) [1]: 54% | Population Mitotic Cells (%) [1]: 35% and 40% | Population Normal (%) [1]: 82% and 89% | Population Pyknosed Nuclei (%) [1]: 26% and 18% | Population Tubulin-Different-Phenotype (%) [1]: 75% and 77% | Population Apoptotic (%) [2]: 87% and 73% | Population Fragmented Nuclei (%) [2]: 6% and 3% | Population Healthy Nuclei (%) [2]: 77% and 90% | Population Hoechst High Intensity Objects (%) [2]: 18% and 15% | Population Membrane Permeable-Phenotype (%) [2]: 3% and 1% | Population Mitochondria Different-Phenotype (%) [2]: 66% and 67% | Population Mitotic Cells (%) [2]: 12% and 26% | Population Normal (%) [2]: 81% and 84% | Population Tubulin-Different-Phenotype (%) [2]: 84% and 85% | Population Apoptotic (%) [3]: 73% and 69% | Population Fragmented Nuclei (%) [3]: 6% and 5% | Population Healthy Nuclei (%) [3]: 70% and 72% | Population Hoechst High Intensity Objects (%) [3]: 22% and 14% | Population Membrane Permeable-Phenotype (%) [3]: 3% and 0% | Population Mitochondria Different-Phenotype (%) [3]: 58% and 61% | Population Mitotic Cells (%) [3]: 26% and 30% | Population Normal (%) [3]: 77% and 85% | Population Pyknosed Nuclei (%) [3]: 23% and 21% | Population Tubulin-Different-Phenotype (%) [3]: 69% and 71% | Population Apoptotic (%) [4]: 87% and 75% | Population Fragmented Nuclei (%) [4]: 9% and 5% | Population Healthy Nuclei (%) [4]: 73% and 85% | Population Hoechst High Intensity Objects (%) [4]: 19% and 17% | Population Membrane Permeable-Phenotype (%) [4]: 0% | Population Mitochondria Different-Phenotype (%) [4]: 80% and 78% | Population Mitotic Cells (%) [4]: 12% and 25% | Population Normal (%) [4]: 80% and 82% | Population Pyknosed Nuclei (%) [4]: 16% and 9% | Population Tubulin-Different-Phenotype (%) [4]: 84% and 89% | Population Apoptotic (%) [5]: 77% and 81% | Population Fragmented Nuclei (%) [5]: 7% and 4% | Population Healthy Nuclei (%) [5]: 71% and 77% | Population Hoechst High Intensity Objects (%) [5]: 21% and 16% | Population Membrane Permeable-Phenotype (%) [5]: 1% and 0% | Population Mitochondria Different-Phenotype (%) [5]: 62% and 68% | Population Mitotic Cells (%) [5]: 22% and 18% | Population Normal (%) [5]: 78% and 83% | Population Pyknosed Nuclei (%) [5]: 21% and 18% | Population Tubulin-Different-Phenotype (%) [5]: 64% and 65% | Population Apoptotic (%) [6]: 92% and 93% | Population Fragmented Nuclei (%) [6]: 9% and 5% | Population Healthy Nuclei (%) [6]: 71% and 86% | Population Hoechst High Intensity Objects (%) [6]: 23% and 19% | Population Membrane Permeable-Phenotype (%) [6]: 2% | Population Mitochondria Different-Phenotype (%) [6]: 83% and 86% | Population Mitotic Cells (%) [6]: 7% and 6% | Population Normal (%) [6]: 76% and 80% | Population Pyknosed Nuclei (%) [6]: 18% and 8% | Population Tubulin-Different-Phenotype (%) [6]: 85% and 89%

CS(=O)(=O)c1ccc(C(=O)Nc2cc(F)cc(COc3cc(F)c(Br)cc3CN3CC[C@H](O)C3)c2)c(Cl)c1.O=CO
Population Apoptotic (%) [1]: 74% and 64% | Population Healthy Nuclei (%) [1]: 75% and 74% | Population Normal (%) [1]: 90% | Population Pyknosed Nuclei (%) [1]: 18% and 22% | Total Cell Count [1]: 602 and 632 | Population Apoptotic (%) [2]: 73% and 77% | Population Healthy Nuclei (%) [2]: 78% | Population Normal (%) [2]: 93% and 88% | Total Cell Count [2]: 459 and 415 | Population Apoptotic (%) [3]: 64% and 68% | Population Healthy Nuclei (%) [3]: 79% and 75% | Population Normal (%) [3]: 92% and 89% | Total Cell Count [3]: 818 and 876 | Population Apoptotic (%) [4]: 72% and 81% | Population Healthy Nuclei (%) [4]: 76% | Population Normal (%) [4]: 92% and 86% | Total Cell Count [4]: 492 and 449 | Population Apoptotic (%) [5]: 52% and 51% | Population Healthy Nuclei (%) [5]: 76% and 82% | Population Normal (%) [5]: 92% and 91% | Population Pyknosed Nuclei (%) [5]: 3% and 4% | Total Cell Count [5]: 1931 and 1977 | Population Apoptotic (%) [6]: 75% and 74% | Population Healthy Nuclei (%) [6]: 68% | Population Normal (%) [6]: 83% | Population Pyknosed Nuclei (%) [6]: 18% | Total Cell Count [6]: 551 and 447

CS(=O)(=O)c1ccc(C(=O)Nc2cccc(COc3cc(F)c(Br)cc3CN3CC[C@H](O)C3)c2)c(Cl)c1.O=CO
Population Apoptotic (%) [1]: 58% and 54% | Population Pyknosed Nuclei (%) [1]: 13% and 21% | Total Cell Count [1]: 586 and 531 | Population Apoptotic (%) [2]: 57% and 73% | Population Mitotic Cells (%) [2]: 42% | Population Pyknosed Nuclei (%) [2]: 11% and 17% | Total Cell Count [2]: 505 and 443 | Population Apoptotic (%) [3]: 53% and 54% | Population Mitotic Cells (%) [3]: 46% | Population Pyknosed Nuclei (%) [3]: 11% and 10% | Total Cell Count [3]: 800 and 910 | Population Apoptotic (%) [4]: 65% and 73% | Population Mitotic Cells (%) [4]: 34% | Population Pyknosed Nuclei (%) [4]: 16% and 13% | Total Cell Count [4]: 426 and 549 | Population Apoptotic (%) [5]: 18% and 28% | Population Mitotic Cells (%) [5]: 81% and 71% | Population Pyknosed Nuclei (%) [5]: 3% and 4% | Total Cell Count [5]: 2227 and 1546 | Population Apoptotic (%) [6]: 61% and 60% | Population Mitotic Cells (%) [6]: 38% and 39% | Population Pyknosed Nuclei (%) [6]: 10% and 8% | Total Cell Count [6]: 595 and 738

NC(=O)c1ccc(-c2nc(-c3ccc4c(c3)OCCO4)c(-c3ccccn3)[nH]2)cc1
Population Apoptotic (%) [1]: 57% and 48% | Population Fragmented Nuclei (%) [1]: 3% | Population Healthy Nuclei (%) [1]: 83% and 85% | Population Hoechst High Intensity Objects (%) [1]: 6% and 8% | Population Membrane Permeable-Phenotype (%) [1]: 0% and 2% | Population Mitochondria Different-Phenotype (%) [1]: 16% and 11% | Population Mitotic Cells (%) [1]: 42% and 52% | Population Normal (%) [1]: 93% and 91% | Population Pyknosed Nuclei (%) [1]: 13% and 10% | Population Tubulin-Different-Phenotype (%) [1]: 54% and 46% | Total Cell Count [1]: 656 and 747 | Population Apoptotic (%) [2]: 46% and 38% | Population Fragmented Nuclei (%) [2]: 3% | Population Healthy Nuclei (%) [2]: 87% and 88% | Population Hoechst High Intensity Objects (%) [2]: 7% and 4% | Population Membrane Permeable-Phenotype (%) [2]: 3% and 5% | Population Mitochondria Different-Phenotype (%) [2]: 15% and 16% | Population Mitotic Cells (%) [2]: 53% and 61% | Population Normal (%) [2]: 92% and 95% | Population Pyknosed Nuclei (%) [2]: 9% and 8% | Population Tubulin-Different-Phenotype (%) [2]: 61% and 55% | Total Cell Count [2]: 620 and 572 | Population Apoptotic (%) [3]: 44% and 61% | Population Fragmented Nuclei (%) [3]: 7% and 3% | Population Healthy Nuclei (%) [3]: 85% and 87% | Population Hoechst High Intensity Objects (%) [3]: 9% and 7% | Population Membrane Permeable-Phenotype (%) [3]: 2% and 1% | Population Mitochondria Different-Phenotype (%) [3]: 4% and 6% | Population Mitotic Cells (%) [3]: 55% and 38% | Population Normal (%) [3]: 90% and 92% | Population Pyknosed Nuclei (%) [3]: 7% and 8% | Population Tubulin-Different-Phenotype (%) [3]: 23% and 29% | Total Cell Count [3]: 1205 and 941 | Population Apoptotic (%) [4]: 48% and 44% | Population Fragmented Nuclei (%) [4]: 4% and 3% | Population Healthy Nuclei (%) [4]: 89% and 90% | Population Hoechst High Intensity Objects (%) [4]: 7% and 8% | Population Membrane Permeable-Phenotype (%) [4]: 4% and 3% | Population Mitochondria Different-Phenotype (%) [4]: 9% and 5% | Population Mitotic Cells (%) [4]: 51% and 55% | Population Normal (%) [4]: 92% and 91% | Population Pyknosed Nuclei (%) [4]: 6% and 5% | Population Tubulin-Different-Phenotype (%) [4]: 39% and 37% | Total Cell Count [4]: 908 and 852 | Population Apoptotic (%) [5]: 14% and 25% | Population Fragmented Nuclei (%) [5]: 16% and 11% | Population Healthy Nuclei (%) [5]: 80% and 85% | Population Hoechst High Intensity Objects (%) [5]: 10% | Population Membrane Permeable-Phenotype (%) [5]: 5% and 1% | Population Mitochondria Different-Phenotype (%) [5]: 0% | Population Mitotic Cells (%) [5]: 85% and 74% | Population Normal (%) [5]: 89% | Population Pyknosed Nuclei (%) [5]: 2% | Population Tubulin-Different-Phenotype (%) [5]: 11% and 15% | Total Cell Count [5]: 3179 and 2277 | Population Apoptotic (%) [6]: 6% and 9% | Population Fragmented Nuclei (%) [6]: 10% and 9% | Population Healthy Nuclei (%) [6]: 86% and 87% | Population Hoechst High Intensity Objects (%) [6]: 7% and 8% | Population Membrane Permeable-Phenotype (%) [6]: 5% | Population Mitochondria Different-Phenotype (%) [6]: 1% | Population Mitotic Cells (%) [6]: 93% and 90% | Population Normal (%) [6]: 92% and 91% | Population Pyknosed Nuclei (%) [6]: 3% | Population Tubulin-Different-Phenotype (%) [6]: 21% and 23% | Total Cell Count [6]: 2159 and 1774
